Experiments:
L1210 [1] = assay: inhibition of proliferation of cultured lymphoid leukemia L1210 cells during 48 hr.; type: functional; settings: Mus musculus, L1210, 48 h, read-out: ID50
Outline: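 Cultured L1210 cells were exposed to agent for 48 h. The value is the concentration that holds proliferation to 50% of untreated control.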

L1210 [2] = assay: Fraction of the cell population of cultured lymphoid leukemia L1210 cells in mitosis after 24 hr; at the concentration of 0.3 uM; type: functional, Mus musculus
P388 [3] = assay: antitumor activity against lymphocyte leukemia P388 in mice as percentage of increase in life span for 1 day schedule; type: functional, Mus musculus
Outline: (§1)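 Mice bearing lymphocytic leukemia P388 were treated. The value is the percent increase in life span at the highest nontoxic dose tested.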

L1210 [4] = assay: Fraction of the cell population of cultured lymphoid leukemia L1210 cells in mitosis after 12 hr; type: functional, Mus musculus
P388 [5] = assay: antitumor activity against lymphocyte leukemia P388 in mice as percentage of increase in life span for 30th day survivor, 1-5 days schedule.; type: functional, Mus musculus
P388 [6] = assay: antitumor activity against lymphocyte leukemia P388 in mice as percentage of increase in life span for 1-5 days schedule (values in the parenthesen indicates dose); type: functional, Mus musculus; outline: as §1
KB = assay: Inhibition of colony formation of KB human epidermoid carcinoma cells.; type: functional; settings: read-out: ED50 (the source's name)
L1210 [7] = assay: Antitumor activity against lymphoid leukemia L1210 in mice for 1-9 days schedule; type: functional, Mus musculus
Outline: (§2)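 Mice bearing L1210 leukemia; the read-out is the percent increase in life span, reported at the highest nontoxic dose tested. Toxic doses are flagged separately.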

L1210 [8] = assay: Antitumor activity against lymphoid leukemia L1210 in mice for 1 day schedule; type: functional, Mus musculus; outline: as §2
L1210 [9] = assay: Fraction of the cell population of cultured lymphoid leukemia L1210 cells in mitosis after 12 hr; at the concentration of 0.01 uM; type: functional, Mus musculus
L1210 [10] = assay: Fraction of the cell population of cultured lymphoid leukemia L1210 cells in mitosis after 12 hr; at the concentration of 0.3 uM; type: functional, Mus musculus
L1210 [11] = assay: Fraction of the cell population of cultured lymphoid leukemia L1210 cells in mitosis after 24 hr; type: functional, Mus musculus
L1210 [12] = assay: Fraction of the cell population of cultured lymphoid leukemia L1210 cells in mitosis after 12 hr; at the concentration of 0.03 uM; type: functional, Mus musculus
HEp-2 (Homo sapiens) = assay: Inhibition of colony formation of human epidermoid carcinoma no. 2 (HEp-2) cells.; settings: read-out: ED50 (the source's name)
P388 [13] = assay: antitumor activity against lymphocyte leukemia P388 in mice as percentage of increase in life span for 1-9 days schedule; type: functional, Mus musculus; outline: as §1
L1210 [14] = assay: Fraction of the cell population of cultured lymphoid leukemia L1210 cells in mitosis after 12 hr; at the concentration of 0.1 uM; type: functional, Mus musculus
P388 [15] = assay: antitumor activity against lymphocyte leukemia P388 in mice as percentage of increase in life span for 1-9 days schedule. (values in the parenthesen indicates dose); type: functional, Mus musculus; outline: as §1
L1210 [16] = assay: Fraction of the cell population of cultured lymphoid leukemia L1210 cells in mitosis after 24 hr at the concentration of 0.3 uM; type: functional, Mus musculus
L1210 [17] = assay: Fraction of the cell population of cultured lymphoid leukemia L1210 cells in mitosis after 12 hr at the concentration of 0.03 uM; type: functional, Mus musculus

CCOC(=O)Nc1cc2ncc(-c3ccccc3)nc2c(N)n1
IC50 (L1210 [1]): > 300 nM | Mitotic index (L1210 [2]): 0.02 | ILS (P388 [3]): 0%

CCOC(=O)Nc1cc2c(c(N)n1)N=C(c1ccc3ccccc3c1)CN2
Mitotic index (L1210 [4]): 0.6 | IC50 (L1210 [1]): 6 nM | ILS (P388 [5]): 66% | ILS (mg/kg) (P388 [6]): 53%

CCOC(=O)Nc1cc(N(C)CC(O)c2ccccc2)c(N)c(N)n1 (centres undefined)
IC50 (L1210 [1]): > 300 nM | ILS (P388 [3]): 0%

CCOC(=O)Nc1cc(N)c2c(n1)NCC(CN(C)c1ccc(C(=O)OC)cc1)=N2
EC50 (KB): 24000 nM | ILS (L1210 [7]): 0% | ILS (L1210 [8]): 0%

COC(=O)c1ccc(N(C)CC2=Nc3c(N)nc(N)nc3NC2)cc1
EC50 (KB): 21000 nM

CCOC(=O)Nc1cc2c(c(N)n1)N=C(c1ccc(-c3ccccc3)cc1)CN2
Mitotic index (L1210 [9]): 0.65 | Mitotic index (L1210 [10]): 0.42 | IC50 (L1210 [1]): 6.1 nM | ILS (P388 [3]): 36%

CCOC(=O)Nc1cc2ncc(-c3ccc(C(F)(F)F)cc3)nc2c(N)n1
IC50 (L1210 [1]): > 300 nM

CCOC(=O)Nc1cc2c(c(N)n1)N=C(CN(C)c1ccccc1)CN2
Mitotic index (L1210 [11]): 0.8 | IC50 (L1210 [1]): 8.4 nM | Mitotic index (L1210 [12]): 0.77 | ILS (P388 [3]): 114%

CCOC(=O)Nc1cc2c(c(N)n1)N=C(CCc1ccccc1)CN2
IC50 (L1210 [1]): 13 nM | Mitotic index (L1210 [2]): 0.33 | ILS (P388 [3]): 29%

COC(=O)c1ccc(N(C)CC2=Nc3c(cc(N)nc3Cl)NC2)cc1
EC50 (KB): > 100000 nM

CCOC(=O)Nc1cc2ncc(CNc3ccc(C(=O)OCC)cc3)nc2c(N)n1
EC50 (HEp-2 (Homo sapiens)): 42000 nM

CCOC(=O)Nc1cc2ncc(C(=O)N(C)c3ccccc3)nc2c(N)n1
EC50 (KB): > 100000 nM | ILS (L1210 [8]): 0%

CCOC(=O)c1ccc(NCC2=Nc3c(N)nc(N)nc3NC2)cc1
EC50 (KB): 10000 nM | ILS (L1210 [7]): 0% | ILS (L1210 [8]): 8%

CCOC(=O)Nc1cc(N)c2nc(CN(C)c3ccc(C(=O)OC)cc3)cnc2n1
EC50 (KB): 240000 nM | ILS (L1210 [7]): 0% | ILS (L1210 [8]): 0%

CN(Cc1cnc2cc(N)nc(N)c2n1)c1ccccc1
EC50 (KB): > 100000 nM | ILS (L1210 [7]): 0% | ILS (L1210 [8]): 0%

CCOC(=O)c1ccc(NCc2cnc3nc(N)nc(N)c3n2)cc1
EC50 (KB): 17000 nM | ILS (L1210 [7]): 0% | ILS (L1210 [8]): 0%

COC(=O)c1ccc(N(C)Cc2cnc3nc(N)nc(N)c3n2)cc1
EC50 (KB): 19000 nM | ILS (L1210 [7]): 2% | ILS (L1210 [8]): 3%

CCOC(=O)Nc1cc2c(c(O)n1)N=C(CN(C)c1ccc(C(=O)OC)cc1)CN2
EC50 (KB): 8000 nM | ILS (L1210 [8]): 2%

CN(CC1=Nc2c(cc(N)nc2N)NC1)c1ccccc1
ILS (P388 [13]): 30% | Mitotic index (L1210 [10]): 0.61 | Mitotic index (L1210 [14]): 0.44 | IC50 (L1210 [1]): 5.8 nM

CCOC(=O)Nc1cc2c(c(NC(=O)OCC)n1)N=C(CN(C)c1ccccc1)CN2
ILS (L1210 [7]): 14% | ILS (L1210 [8]): 46% | EC50 (HEp-2 (Homo sapiens)): 1200 nM

CCOC(=O)Nc1cc2c(c(NC(=O)OCC)n1)N=C(C)CN2
EC50 (KB): 91000 nM | ILS (L1210 [8]): 0%

CCOC(=O)Nc1cc2ncc(CN(C)c3ccc(C(=O)OC)cc3)nc2c(N)n1
EC50 (HEp-2 (Homo sapiens)): 19000 nM

CCOC(=O)Nc1cc2c(c(N)n1)NC(CN(C)c1ccccc1)CN2 (centres undefined)
EC50 (KB): 600 nM | ILS (L1210 [8]): 10%

CCOC(=O)Nc1cc2ncc(CN(C)c3ccccc3)nc2c(N)n1
EC50 (KB): 670 nM

CN(CC1=Nc2c(cc(N)nc2S)NC1)c1ccc(C(=O)O)cc1
EC50 (KB): 29000 nM

CCOC(=O)Nc1cc2c(c(N)n1)N=C(c1ccc(C(F)(F)F)cc1)CN2
ILS (mg/kg) (P388 [15]): 17% | IC50 (L1210 [1]): 150 nM | Mitotic index (L1210 [2]): 0.01 | ILS (P388 [3]): 0%

CCOC(=O)Nc1ccc(/N=C/c2ccccc2)cn1
IC50 (L1210 [1]): > 300 nM | ILS (P388 [3]): 0%

CCOC(=O)Nc1cc2c(c(N)n1)N=C(c1ccccc1)CN2C
Mitotic index (L1210 [10]): 0.68 | IC50 (L1210 [1]): 160 nM | ILS (P388 [3]): 12%

CCOC(=O)Nc1ccc(/N=C(/C=C(/O)OCC)c2ccccc2)c(N)n1
IC50 (L1210 [1]): > 300 nM | Mitotic index (L1210 [2]): 0.03

CCOC(=O)Nc1cc2c(c(N)n1)N=C(c1ccccc1)C(C)N2 (centres undefined)
IC50 (L1210 [1]): 0.51 nM | ILS (mg/kg) (P388 [6]): 75% | ILS (P388 [3]): 54%

CCOC(=O)Nc1cc2c(c(N)n1)N=C(c1ccccc1)CN2
Mitotic index (L1210 [16]): 0.54 | ILS (mg/kg) (P388 [15]): 51% | Mitotic index (L1210 [17]): 0.65 | IC50 (L1210 [1]): 4.7 nM | ILS (P388 [3]): 55%

Source: ChEMBL document CHEMBL1122315, “1,2-Dihydropyrido[3,4-b]pyrazines: structure-activity relationships” (1983)
